This passage reports Tm, Activity and K results from ChEMBL document CHEMBL2311475, “Highly solvatochromic fluorescent naphthalimides: design, synthesis, photophysical properties and fluorescence switch-on sensing of ct-DNA” (Bioorg Med Chem Lett, 2013).

Holding throughout (format): nucleic-acid assay
Settings in all cases: Bos taurus

Assay [1] deals with DNA. The experiment in a line: Binding affinity to calf thymus DNA assessed melting temperature at 1:1.5 compound:DNA ratio by thermal denaturation assay (reference value: 65.83 degC).
For assay [2], the system named is DNA. The experiment in a line: Displacement of ethidium bromide from calf thymus DNA at 3.5 to 75 uM by fluorescence spectrophotometric analysis.
Assay [3] relates to DNA. The experiment in a line: Binding affinity to calf thymus DNA assessed melting temperature at 1:1 compound:DNA ratio by thermal denaturation assay (reference value: 65.83 degC).
Assay [4] relates to DNA. In words: Binding affinity to calf thymus DNA assessed melting temperature at 2:1 compound:DNA ratio by thermal denaturation assay (reference value: 65.83 degC).
Assay [5] has as its system DNA. In words: Binding affinity to calf thymus DNA at 1:0.67 to 1:2 DNA:compound ratio by UV-Vis spectrophotometric analysis. The method in brief:
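Absorption spectra of the probe were recorded in aqueous phosphate buffer, pH 7.0, while ct-DNA was added gradually. Shifts in band position and changes in intensity were followed.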

The test system of assay [6] is DNA. The experiment in a line: Binding affinity to calf thymus DNA assessed melting temperature at 1:0.5 compound:DNA ratio by thermal denaturation assay (reference value: 65.83 degC).
For assay [7], the system named is DNA. In words: Binding affinity to calf thymus DNA at 30 uM by fluorescence titration method. The method in brief:
(§1)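 Fluorescence titration: probe held at 30 μM in aqueous phosphate buffer, pH 7.0, at room temperature, with increasing concentrations of ct-DNA added. Emission spectra were recorded at each step.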

Assay [8] has as its system DNA. In words: Binding affinity to calf thymus DNA at 30 uM by in presence of increasing concentration of DNA by Benesi-Hildebrand plot analysis.
Assay [9] has as its system DNA. In words: Binding affinity to calf thymus DNA at 1:1 compound:DNA ratio by fluorescence titration method. The procedure, abridged:
as §1

In general, Tm refers to the temperature at the midpoint of the melting transition.

The source made the active and inactive calls. No cut-off for these calls is given here.

`C#CCN1C(=O)c2cccc3c(C#Cc4ccc(C#N)cc4)ccc(c23)C1=O`: the Tm in the assay with DNA [1] stood at 64.3 °C; in the assay with DNA [3], 64.9 °C; in the assay on DNA [4] it was 63.2 °C; with DNA [6] it was 65.6 °C. Moreover, the outcome in the assay with DNA [2] and in the assay on DNA [5] was inactive. Further, in the assay on DNA [7], the result was Active. In addition, the K in the assay on DNA [8] was found to be 3.98 ×10⁴ /M.

As to `C#CCN1C(=O)c2cccc3c(C#Cc4ccc(N(C)C)cc4)ccc(c23)C1=O`, the outcome in the assay on DNA [9] was Active. Also, the outcome in the assay on DNA [2] and with DNA [5] was inactive.
